Here are results for eleven compounds from ChEMBL document CHEMBL2434951, “Synthesis and antimicrobial activity of polyhalobenzonitrile quinazolin-4(3H)-one derivatives” (2013).

SMILES strings stand for the structures. Calls of active or inactive are those of the source. No cut-off for these calls is given here.

Holding throughout (assay type): functional
One assay deals with Staphylococcus aureus. The assay is described as follows: Antibacterial activity against Staphylococcus aureus ATCC 6538 assessed as growth inhibition at 1000 ug/mL after 24 hrs by disk diffusion assay. To be noted: for zone of inhibition at 1000 µg/mL: ATCC 6538, 24 h, read-out: DIZ. A digest of the protocol: (§1)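 Disk diffusion on nutrient agar, inoculum spread evenly. Disks of 6 mm Whatman No. 1 paper, dry-heat sterilized at 121 °C for 1 h, soaked in test compound at 1000 (micro)g/mL. Norfloxacin and chlorothalonil disks as positive controls, DMSO disks as negative control. Plates incubated 24 h at 37 °C. Inhibition zone diameter measured in mm.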
Background: In agar diffusion tests the substance spreads into inoculated agar from a disc or well.

Another assay has as its system Candida albicans. Put plainly: Antifungal activity against Candida albicans ATCC 10231 assessed as growth inhibition at 1000 ug/mL after 24 hrs by disk diffusion assay. A digest of the protocol: as §1
For another assay, the system named is Pseudomonas aeruginosa. Put plainly: Antibacterial activity against Pseudomonas aeruginosa ATCC 15442 assessed as growth inhibition at 1000 ug/mL after 24 hrs by disk diffusion assay. To be noted: for zone of inhibition at 1000 µg/mL: ATCC 15442, 24 h, read-out: DIZ. The method, boiled down: as §1
The next assay deals with Escherichia coli. Put plainly: Antibacterial activity against Escherichia coli ATCC 8099 assessed as growth inhibition at 1000 ug/mL after 24 hrs by disk diffusion assay. To be noted: for zone of inhibition at 1000 µg/mL: ATCC 8099, 24 h, read-out: DIZ. A digest of the protocol: as §1
A further assay relates to Bacillus cereus. The assay is described as follows: Antibacterial activity against Bacillus cereus ATCC 14579 assessed as growth inhibition at 1000 ug/mL after 24 hrs by disk diffusion assay. To be noted: for zone of inhibition at 1000 µg/mL: ATCC 14579, 24 h, read-out: DIZ. A digest of the protocol: as §1

As for `Nc1ccc(Nc2ccc(Cl)cc2)c2c(=O)[nH]cnc12`, the “diameter of the inhibition zone (DIZ)” value with Staphylococcus aureus, in the assay with Candida albicans, in the assay with Pseudomonas aeruginosa, in the assay on Escherichia coli and in the assay on Bacillus cereus was “inactive” each time.
As to `CCN(CC)c1ccc(N)c2nc[nH]c(=O)c12`, the zone of inhibition at 1000 µg/mL worked out at 7.3 mm in the assay with Staphylococcus aureus, 7.5 mm in the assay with Pseudomonas aeruginosa, 6 mm in the assay on Escherichia coli and 6 mm in the assay on Bacillus cereus. For the same compound, the “diameter of the inhibition zone (DIZ)” value in the assay with Candida albicans was “inactive”.
Regarding `Cc1ccc(Nc2ccc(N)c3nc[nH]c(=O)c23)cc1C`, in the assay with Staphylococcus aureus, the zone of inhibition at 1000 µg/mL was found to be 6.5 mm. Further, the “diameter of the inhibition zone (DIZ)” value with Candida albicans, with Pseudomonas aeruginosa, in the assay on Escherichia coli and in the assay with Bacillus cereus was “inactive” in each case.
As to `CCN(CC)c1ccc(Nc2c(Cl)c(Cl)c(C#N)c(Cl)c2C#N)c2nc[nH]c(=O)c12`, the zone of inhibition at 1000 µg/mL in the assay on Staphylococcus aureus was found to be 7.7 mm; in the assay on Pseudomonas aeruginosa, 7.5 mm; in the assay with Escherichia coli it was 6 mm; with Bacillus cereus it was 6 mm. Also, the “diameter of the inhibition zone (DIZ)” value with Candida albicans was “inactive”.
Regarding `CN(C)c1ccc(N)c2nc[nH]c(=O)c12`, the “diameter of the inhibition zone (DIZ)” value with Staphylococcus aureus, with Candida albicans, with Pseudomonas aeruginosa and in the assay on Bacillus cereus was “inactive” each time. Besides, the zone of inhibition at 1000 µg/mL in the assay on Escherichia coli stood at 8.5 mm.
As for `Cc1cccc(Nc2ccc(N)c3nc[nH]c(=O)c23)c1`, the “diameter of the inhibition zone (DIZ)” value in the assay on Staphylococcus aureus, in the assay with Candida albicans, with Pseudomonas aeruginosa and in the assay with Bacillus cereus was “inactive” each time. Also, the zone of inhibition at 1000 µg/mL in the assay with Escherichia coli turned out to be 6.5 mm.
`Nc1ccccc1Nc1ccc([N+](=O)[O-])c2nc[nH]c(=O)c12`: the “diameter of the inhibition zone (DIZ)” value with Staphylococcus aureus, with Candida albicans, in the assay on Pseudomonas aeruginosa and in the assay on Bacillus cereus was “inactive” throughout. For the same compound, the zone of inhibition at 1000 µg/mL in the assay with Escherichia coli was 7.8 mm.
With `Nc1ccc(N2CCCCC2)c2c(=O)[nH]cnc12`, the “diameter of the inhibition zone (DIZ)” value with Staphylococcus aureus, in the assay on Candida albicans, with Pseudomonas aeruginosa and with Bacillus cereus was “inactive” each time. Also, in the assay on Escherichia coli, the zone of inhibition at 1000 µg/mL is 7.8 mm.
In the case of `Cc1ccc(Nc2ccc(N)c3nc[nH]c(=O)c23)cc1`, the “diameter of the inhibition zone (DIZ)” value in the assay on Staphylococcus aureus, with Candida albicans, with Pseudomonas aeruginosa, with Escherichia coli and with Bacillus cereus was “inactive” each time.
Regarding `Nc1ccc(Nc2ccc(F)cc2)c2c(=O)[nH]cnc12`, the “diameter of the inhibition zone (DIZ)” value in the assay on Staphylococcus aureus, in the assay on Candida albicans and in the assay with Escherichia coli was “inactive” throughout. Also, the zone of inhibition at 1000 µg/mL with Pseudomonas aeruginosa and in the assay with Bacillus cereus was 6 mm throughout.
In the case of `Cc1cc(C)cc(Nc2ccc(N)c3nc[nH]c(=O)c23)c1`, the “diameter of the inhibition zone (DIZ)” value in the assay with Staphylococcus aureus, in the assay on Candida albicans and in the assay with Escherichia coli was “inactive” in each case. Besides, the zone of inhibition at 1000 µg/mL in the assay on Pseudomonas aeruginosa stood at 6.3 mm; in the assay with Bacillus cereus, 6 mm.
